HKDC1 activator = increases human hexokinase HKDC1 activity | Q2TB90 | recombinant HKDC1, G6PDH/diaphorase resazurin fluorescence; stronger effect = lower value | activity change, negative = activation, % at 20 µM | 0.056% of 340,000 active | AID 493187;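 active means activation of 40% or more at 20 µM, a change of -40% or lower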
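Signal: coupled resazurin-to-resorufin fluorescence, Ex 525/Em 613 nm. Test system: in-house human HKDC1 enzyme, G6PDH and diaphorase coupling enzymes. Quantity: HKDC1 5 µg/mL. Timing: 90 min reaction at room temperature, dark.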
Numbers without * were called inactive. These entries were drawn from the full list.

SMILES	HKDC1 activator
O=C1C=C(N2CCOCC2)c2ccccc2C1=O	77
Cc1ccc(SC2=C(N(C)C)C(=O)c3ccccc3C2=O)cc1	57
CC(C)CNC(=O)COC(=O)CNC(=O)c1cc(Cl)cc([N+](=O)[O-])c1	-52*
CC(=NNC(=S)N1CC2CCC(CC2)C1)c1cccc(C)n1	-47*
C=CC(=O)N1C/C(=C/c2ccccc2)C(=O)/C(=C\c2ccccc2)C1	38
COc1ccc(OC)c(NC(=O)CSc2ccc(-c3ccco3)nn2)c1	43
CCC(Sc1nc(C)cc(C)n1)C(=O)NC1=NN=C(c2ccc(C)cc2)CS1 (centres undefined)	-149*
O=C(O)c1ccc(-c2ccc(/C=c3/sc4nc5ccccc5n4c3=O)o2)cc1Cl	45
CCOC(=O)c1ccc(NC(=O)CSc2ccc(-c3ccccn3)nn2)cc1	37
Cc1ccc2cc(CCNC(=O)c3ccc(S(=O)(=O)N4CCCCC4)cc3)c(=O)[nH]c2c1	40
Oc1ccc(-c2cnns2)c(O)c1	45
COc1ccc(S(=O)(=O)/N=C2/C=CC(=O)C(C)=C2C)cc1	52
NNc1ncnc2sc3c(c12)CCC3	-102*
Cc1onc(-c2ccccc2)c1C(=O)NNC(=S)NC(=O)/C=C/c1cccs1	-57*
Cc1cc(C)cc(-n2c(N)c(C(=O)Nc3c(C)n(C)n(-c4ccccc4)c3=O)c3nc4ccccc4nc32)c1	38
COc1ccc(S(=O)(=O)Nc2cc(SCC(=O)O)c(O)c3ccccc23)cc1	57
CSc1nc(N)nc2c1ncn2CC(=O)N[C@H](C)c1cccc2ccccc12	-55*
Cn1cnc([N+](=O)[O-])c1Sc1ccc(Br)cc1	-58*
Cc1cc2nnc(SCC(=O)Nc3cc(S(=O)(=O)N4CCOCC4)ccc3Cl)n2c2ccccc12	48
Cc1onc(C(=O)Nc2ccc(OC(F)(F)F)cc2)c1[N+](=O)[O-]	79
CC(=O)NC1=C(N(C)C2CCS(=O)(=O)C2)C(=O)c2ccccc2C1=O (centres undefined)	39
CCNc1ccc(Br)cc(C(=O)/C=C/c2c(Cl)cccc2Cl)c1=O	37
NS(=O)(=O)c1ccc(N=Nc2c(=O)[nH]n3c(=O)c4c([nH]c23)CCCC4)cc1	40
Cc1ccc(C2=NNC(=Nc3ccc(F)cc3)SC2)cc1	-70*
CC(=O)c1ccc(NC(=O)c2ccc3nc(-c4ccco4)c(-c4ccco4)nc3c2)cc1	41
SMILES	HKDC1 activator
O=[N+]([O-])c1ccc(NN=Cc2ccc(O)cc2O)nc1	37
Cc1cc(SCC(=O)c2cccc([N+](=O)[O-])c2)nc(=O)[nH]1	-54*
Cc1cccc(N=C2NN=C(c3ccc4c(c3)OCCO4)CS2)c1	-62*
CCc1c(C)c(C#N)c2nc3ccccc3n2c1NC	-66*
COC(=O)c1sc(NC(=O)CSc2nc3nc(C)cc(C)n3n2)c(C(=O)OC)c1C	35
O=C(O)c1ccc(NC2=C/C(=N/S(=O)(=O)c3ccccc3)c3ccccc3C2=O)cc1	72
COc1cccc2cc(C(=O)Nc3ccc(F)cc3)c(=Nc3ccc(C(=O)O)cc3)oc12	77
O=C(CCl)N1c2ccccc2Sc2c1ccc1ccccc21	44
CC(C)(C)n1[nH]c2c3c(ccc2c1=O)C(=O)c1ccccc1C3=O	42
CC(=O)n1cc(N(C(=O)CCl)c2ccc(Cl)cc2)c2ccccc21	58
COc1ccc(-c2oc(NC(=O)CCl)c(C#N)c2-c2ccc(OC)cc2)cc1	46
O=C(/C=C/c1ccc(Cl)cc1)c1ccc([N+](=O)[O-])o1	54
O=S(=O)(O)c1cc(O)c2ccc(Nc3ccccc3)cc2c1	50
Cc1ccccc1N=C1NN=C(c2ccccc2F)CS1	-47*
CN(c1ccc(C(=O)N2CCN(Cc3ccccc3)CC2)cc1)S(=O)(=O)c1ccccc1	-76*
CC(NC1=CC(=O)c2cccnc2C1=O)C(O)c1ccccc1 (centres undefined)	46
CC1=NOC(=O)/C1=C\c1ccc(-c2cccc(Cl)c2)o1	38
Cc1cc(C)n(Cc2ccc(C(=O)N/N=C/c3ccc(-c4ccc([N+](=O)[O-])cc4)o3)o2)n1	66
CC1CCc2c(c3ccccc3n2C(=O)CCl)C1 (centres undefined)	46
COC(=O)c1cc(C)nc2c1C(=O)C(=O)C=C2N1CCOCC1	68
CCOc1ccc(/C=C2/SC(=S)N(CCC(=O)Nc3ccc(C(=O)O)cc3)C2=O)cc1	43
CCOC(=O)c1ccc(N=C2C(=S)N(c3ccc(C(=O)OCC)cc3)C(=N)N2/N=C/c2ccccc2)cc1	-136*
Cc1ccc(SSc2cc(C)ccc2N)c(N)c1	-44*
O=C1C(=O)c2c(C(=O)c3ccccc3)coc2-c2ccccc21	51
COC(=O)Cn1c2ccc(F)cc2c2nc(C)sc21	-92*
